Results as given in ChEMBL document CHEMBL1122797, “Benzisoxazolones: antimicrobial and antileukemic activity” (1984).
Converted amounts (≈) assume the structure as drawn. “And” between values parts separate entries of the source, which are not always exact repeats. Identical values can stand only once. The source made the active and inactive calls. No cut-off for these calls is given here.

Columns and labels:
[1] = tested on: Bacillus subtilis; assay: Evaluation of in vitro antimicrobial activity with an agar diffusion assay against Bacillus subtilis; type: functional
Summary of the method: (§1)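 Agar diffusion assay. A standard antibiotic was run to validate the assays, with data reproducible to ± 3 mm between assays.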

[2] = tested on: Escherichia coli; assay: Evaluation of in vitro antimicrobial activity with an agar diffusion assay against Escherichia coli; type: functional; summary of the method: as §1
[3] = tested on: Klebsiella pneumoniae; assay: Evaluation of in vitro antimicrobial activity with an agar diffusion assay against Klebsiella pneumoniae; type: functional; summary of the method: as §1
[4] = tested on: Micrococcus luteus; assay: Evaluation of in vitro antimicrobial activity with an agar diffusion assay against Micrococcus luteus; type: functional; summary of the method: as §1
[5] = tested on: Penicillium oxalicum; assay: Evaluation of in vitro antimicrobial activity with an agar diffusion assay against Penicillium oxalicum; type: functional, pencillium oxalicum; summary of the method: as §1
[6] = tested on: Proteus vulgaris; assay: Evaluation of in vitro antimicrobial activity with an agar diffusion assay against Proteus vulgaris; type: functional; summary of the method: as §1
[7] = tested on: Pseudomonas; assay: Evaluation of in vitro antimicrobial activity with an agar diffusion assay against Pseudomonas fluorescence; type: functional; summary of the method: as §1
[8] = tested on: Pseudomonas aeruginosa; assay: Evaluation of in vitro antimicrobial activity with an agar diffusion assay against Pseudomonas aeruginosa; type: functional; summary of the method: as §1
[9] = Evaluation of in vitro antimicrobial activity with an agar diffusion assay against Salmonella schottmuelleri; type: functional; summary of the method: as §1
[10] = tested on: Staphylococcus aureus; assay: Evaluation of in vitro antimicrobial activity with an agar diffusion assay against Staphylococcus aureus; type: functional; summary of the method: as §1
[11] = tested on: Pseudomonas aeruginosa; assay: Evaluation of in vitro antimicrobial activity with an agar diffusion assay against Pseudomonas aeruginosa; Inactive; type: functional, organism-based; summary of the method: as §1
[12] = tested on: L1210; assay: In vitro antileukemic (cytotoxic) activity against L1210 cells in suspension.; type: functional, Mus musculus; settings: for IC50: Mus musculus, L1210, read-out: ID50 (the source's name)
[13] = tested on: L1210; assay: In vitro evaluation of the antileukemic (cytotoxic) activity against L1210 cells in suspension; type: functional, Mus musculus
[14] = tested on: Escherichia coli; assay: In vitro evaluation of antimicrobial activity with microplate broth dilution assay against Escherichia coli UC45; type: functional
Summary of the method: (§2)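 Serial twofold dilutions prepared in modified brain heart infusion broth in microplate wells. Each well inoculated with standardized cell suspension to ~10^6 viable cells per mL of drug-supplemented medium. Plates incubated 37 °C for 20 h. MIC read as lowest concentration inhibiting visible growth.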

[15] = tested on: Klebsiella pneumoniae; assay: In vitro evaluation of antimicrobial activity with microplate broth dilution assay against Klebsiella pneumoniae UC58; type: functional; summary of the method: as §2
[16] = tested on: Proteus mirabilis; assay: In vitro evaluation of antimicrobial activity with microplate broth dilution assay against Proteus mirabilis UC6671; type: functional; summary of the method: as §2
[17] = tested on: Providencia stuartii; assay: In vitro evaluation of antimicrobial activity with microplate broth dilution assay against Providencia stuartii UC6570; type: functional; summary of the method: as §2
[18] = tested on: Proteus vulgaris; assay: In vitro evaluation of antimicrobial activity with microplate broth dilution assay against Proteus vulgaris UC93; type: functional; summary of the method: as §2
[19] = tested on: Salmonella typhi; assay: In vitro evaluation of antimicrobial activity with microplate broth dilution assay against Salmonella typhi UC215; type: functional, Salmonella enterica subsp. enterica serovar Typhi; settings: Salmonella enterica
Summary of the method: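 Twofold serial dilutions in modified brain heart infusion broth in microplate wells, each inoculated with standardized cell suspension to about 10^6 viable cells/mL final. Incubated 37 °C for 20 h. MIC read as the lowest concentration inhibiting visible growth.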

[20] = In vitro evaluation of antimicrobial activity with microplate broth dilution assay against Salmonella schottmuelleri UC126; type: functional; summary of the method: as §2
[21] = tested on: Saccharomyces pastorianus; assay: Evaluation of in vitro antimicrobial activity with an agar diffusion assay against Saccharomyces pastorianus; type: functional; summary of the method: as §1
[22] = tested on: Shigella flexneri; assay: In vitro evaluation of antimicrobial activity with microplate broth dilution assay against Shigella flexneri UC143; type: functional; summary of the method: as §2
[23] = tested on: Serratia marcescens; assay: In vitro evaluation of antimicrobial activity with microplate broth dilution assay against Serratia marcescens UC131; type: functional; summary of the method: as §2
[24] = tested on: Enterococcus faecalis; assay: In vitro evaluation of antimicrobial activity with microplate broth dilution assay against Streptococcus faecalis UC694; type: functional, streptococcus feacal; summary of the method: as §2
[25] = tested on: Staphylococcus aureus; assay: In vitro evaluation of antimicrobial activity with microplate broth dilution assay against Staphylococcus aureus UC76; type: functional; summary of the method: as §2
[26] = tested on: Pseudomonas aeruginosa; assay: In vitro evaluation of antimicrobial activity with microplate broth dilution assay against Pseudomonas aeruginosa UC95; type: functional; summary of the method: as §2
[27] = tested on: Enterococcus faecalis; assay: In vitro evaluation of antimicrobial activity with microplate broth dilution assay against Streptococcus faecalis UC694

| Compound | Zone of inhibition [1] [mm] | Zone of inhibition [2] [mm] | Zone of inhibition [3] [mm] | Zone of inhibition [4] [mm] | Zone of inhibition [5] [mm] | Zone of inhibition [6] [mm] | Zone of inhibition [7] [mm] | Zone of inhibition [8] [mm] | Zone of inhibition [9] [mm] | Zone of inhibition [10] [mm] | ID50 [12] | further results |
| --- | --- | --- | --- | --- | --- | --- | --- | --- | --- | --- | --- | --- |
| CC(C)(C)C(=O)OCn1oc(=O)c2ccccc21 | 18 | 17 | 21 | 18 | 31 | 18 | 30 | 20 | 22 | 18 | – | – |
| CCCCCCCCCCCCCCCC(=O)OCn1oc(=O)c2ccccc21 | – | – | – | – | – | – | – | – | – | – | – | Zone of inhibition [11]: inactive |
| Cc1ccc(C(=O)OCn2oc(=O)c3ccccc32)cc1 | 20 | 18 | 21 | – | 24 | 22 | 20 | 22 | 17 | – | – | IC50 [12]: 4.6 µg/mL (≈ 16.2 µM); ID90 [13]: 17 µg/mL (≈ 60 µM) |
| O=C(NCCCCCI)n1oc(=O)c2ccccc21 | – | – | – | – | – | – | – | – | – | – | 3.7 µg/mL and 8.6 µg/mL | Zone of inhibition [11]: inactive |
| COCn1oc(=O)c2ccccc21 | – | – | – | – | – | – | – | – | – | – | – | Zone of inhibition [11]: inactive |
| CC(=O)OCn1oc(=O)c2ccccc21 | 24 | 26 | 24 | 24 | 43 | 25 | 32 | 32 | 22 | 15 | – | MIC [14]: 125 µg/mL (≈ 603 µM); MIC [15]: 62.5 µg/mL (≈ 302 µM); IC50 [12]: 5.1 µg/mL (≈ 24.6 µM); ID90 [13]: 19 µg/mL (≈ 91.7 µM); MIC [16]: 62.5 µg/mL (≈ 302 µM); MIC [17]: 125 µg/mL (≈ 603 µM); MIC [18]: 15.6 µg/mL (≈ 75.3 µM); MIC [19]: 62.5 µg/mL (≈ 302 µM); MIC [20]: 62.5 µg/mL (≈ 302 µM); Zone of inhibition [21]: 17 mm; MIC [22]: 62.5 µg/mL (≈ 302 µM); MIC [23]: 15.6 µg/mL (≈ 75.3 µM); MIC [24]: > 250 µg/mL; MIC [25]: > 250 µg/mL |
| CC(=O)n1oc(=O)c2ccccc21 | 24 | 26 | 20 | 18 | 49 | 23 | 31 | 38 | 20 | – | 3.4 µg/mL and 8.7 µg/mL | Zone of inhibition [21]: 21 mm |
| O=C(COc1ccccc1)OCn1oc(=O)c2ccccc21 | 20 | 18 | 22 | 19 | 24 | 21 | 31 | 19 | 20 | 15 | – | – |
| Oc1onc2ccccc12 | 22 | 25 | 26 | 27 | 41 | 30 | 35 | 30 | 26 | 15 | 3.1 µg/mL and 8 µg/mL | Zone of inhibition [21]: 16 mm |
| O=c1on(CO)c2ccccc12 | – | – | – | – | – | – | – | – | – | – | – | MIC [14]: 15.6 µg/mL (≈ 94.5 µM); MIC [15]: 31.6 µg/mL (≈ 191 µM); MIC [16]: 15.6 µg/mL (≈ 94.5 µM); MIC [17]: 31.2 µg/mL (≈ 189 µM); MIC [18]: 3.9 µg/mL (≈ 23.6 µM); MIC [19]: 7.8 µg/mL (≈ 47.2 µM); MIC [20]: 31.2 µg/mL (≈ 189 µM); MIC [22]: 15.6 µg/mL (≈ 94.5 µM); MIC [23]: 2 µg/mL (≈ 12.1 µM); MIC [26]: 7.8 µg/mL (≈ 47.2 µM); MIC [25]: 62.5 µg/mL (≈ 378 µM); MIC [27]: 250 µg/mL (≈ 1510 µM) |
| CC(C)C(=O)OCn1oc(=O)c2ccccc21 | 17 | 17 | 22 | 22 | 29 | 24 | 33 | 22 | 23 | 17 | – | – |
| CNC(=O)OCn1oc(=O)c2ccccc21 | 16 | 30 | 23 | 33 | 46 | 32 | 33 | 39 | 28 | – | – | MIC [14]: 31.2 µg/mL (≈ 140 µM); MIC [15]: 62.5 µg/mL (≈ 281 µM); IC50 [12]: 3.5 µg/mL (≈ 15.8 µM); ID90 [13]: 8.6 µg/mL (≈ 38.7 µM); MIC [16]: 31.2 µg/mL (≈ 140 µM); MIC [17]: 62.5 µg/mL (≈ 281 µM); MIC [18]: 15.6 µg/mL (≈ 70.2 µM); MIC [19]: 15.6 µg/mL (≈ 70.2 µM); MIC [20]: 31.2 µg/mL (≈ 140 µM); MIC [22]: 31.2 µg/mL (≈ 140 µM); MIC [23]: 3.9 µg/mL (≈ 17.6 µM); MIC [26]: 15.6 µg/mL (≈ 70.2 µM); MIC [25]: 62.5 µg/mL (≈ 281 µM) |
| Cn1oc(=O)c2ccccc21 | – | – | – | – | – | – | – | – | – | – | – | Zone of inhibition [11]: inactive |
| O=C(CCCCCI)OCn1oc(=O)c2ccccc21 | 15 | – | – | – | 26 | 15 | 23 | 17 | – | – | 19 µg/mL (≈ 48.8 µM) | – |
| CS(=O)(=O)n1oc(=O)c2ccccc21 | – | – | – | – | – | – | – | 31 | – | – | 3.7 µg/mL and 8.6 µg/mL | – |
| CNC(=O)n1oc(=O)c2ccccc21 | – | – | 16 | – | – | 19 | – | 24 | – | – | 4.9 µg/mL and 14 µg/mL | – |
